According to ChEMBL document CHEMBL1149285, “Identification of novel parasitic cysteine protease inhibitors using virtual screening. 1. The ChemBridge database” (J Med Chem, 2004):
Activity calls are given as the source filed them. The rule behind the calls is not given here.

Key:
Falcipain 2 = biological target: T1, Falcipain 2 (Plasmodium falciparum, UniProt Q9N6S8); experiment: Inhibition of Plasmodium falciparum recombinant falcipain-2
T1 sequence (Q9N6S8 whole entry): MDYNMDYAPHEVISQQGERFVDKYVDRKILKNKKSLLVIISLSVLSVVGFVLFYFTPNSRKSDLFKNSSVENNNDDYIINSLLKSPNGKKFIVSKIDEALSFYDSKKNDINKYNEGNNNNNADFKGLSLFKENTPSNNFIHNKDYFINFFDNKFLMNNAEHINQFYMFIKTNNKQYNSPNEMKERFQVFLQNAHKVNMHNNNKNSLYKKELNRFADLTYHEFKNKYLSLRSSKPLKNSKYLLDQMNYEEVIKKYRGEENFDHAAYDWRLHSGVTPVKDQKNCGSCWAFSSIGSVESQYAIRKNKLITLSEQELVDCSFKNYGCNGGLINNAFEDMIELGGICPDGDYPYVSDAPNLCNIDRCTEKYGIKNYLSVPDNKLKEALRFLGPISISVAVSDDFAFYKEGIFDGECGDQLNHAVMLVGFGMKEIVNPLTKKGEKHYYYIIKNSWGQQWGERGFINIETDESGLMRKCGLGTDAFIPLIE
Summary of the method: (§1)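 Equal amounts of recombinant enzyme preincubated 30 min at room temperature with serial inhibitor dilutions from DMSO stocks (DMSO at most 1% in assay) in 100 mM sodium acetate pH 5.5, 10 mM dithiothreitol. Z-Leu-Arg-AMC then added to 25 μM final; fluorescence followed 15 min at room temperature. IC50 taken from percent activity versus concentration plots.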

Vero = experiment: Cytotoxicity against Vero cells at 23.8 ug/mL by Neutral red assay; format: cell-based; conditions: chlorocebus sabaeus
Summary of the method: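 VERO monkey kidney […] exposed to compounds alongside the antiparasitic assays, viability by Neutral Red uptake; highest concentration tested 23.8 μg/mL; IC50 computed from growth inhibition curve.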

[1] = biological target: T2, Cysteine protease falcipain-3 (Plasmodium falciparum, UniProt Q9NBA7); experiment: Inhibition of Plasmodium falciparum recombinant falcipain-3; summary of the method: as §1
T2 sequence (Q9NBA7 whole entry): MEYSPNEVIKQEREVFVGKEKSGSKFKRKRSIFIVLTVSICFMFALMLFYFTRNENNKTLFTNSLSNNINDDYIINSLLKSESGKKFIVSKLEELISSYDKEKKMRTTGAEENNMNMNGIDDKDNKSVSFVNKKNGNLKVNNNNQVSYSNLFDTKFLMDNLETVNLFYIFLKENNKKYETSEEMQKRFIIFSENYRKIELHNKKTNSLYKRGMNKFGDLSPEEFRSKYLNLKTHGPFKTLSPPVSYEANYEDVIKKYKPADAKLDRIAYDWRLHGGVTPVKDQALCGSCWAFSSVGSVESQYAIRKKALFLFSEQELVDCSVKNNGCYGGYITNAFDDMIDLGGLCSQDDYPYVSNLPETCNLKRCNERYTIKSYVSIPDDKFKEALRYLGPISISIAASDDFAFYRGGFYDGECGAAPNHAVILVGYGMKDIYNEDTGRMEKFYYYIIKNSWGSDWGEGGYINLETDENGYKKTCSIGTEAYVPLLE

Leishmania donovani = experiment: Antileishmanial activity against Leishmania donovani promastigotes after 72 hrs by Alamar blue assay; format: functional, organism-based
Summary of the method: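 L. donovani promastigote culture at 2 × 10⁶ cells/mL given diluted compounds, incubated 72 h at 26 °C; growth read by Alamar blue. Pentamidine and amphotericin B as reference agents; IC50 computed from growth inhibition curve.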

[2] = biological target: T3, Cysteine protease (Leishmania donovani) (UniProt Q95WR6); experiment: (§2) Inhibition of Leishmania donovani cysteine protease
T3 sequence (whole entry): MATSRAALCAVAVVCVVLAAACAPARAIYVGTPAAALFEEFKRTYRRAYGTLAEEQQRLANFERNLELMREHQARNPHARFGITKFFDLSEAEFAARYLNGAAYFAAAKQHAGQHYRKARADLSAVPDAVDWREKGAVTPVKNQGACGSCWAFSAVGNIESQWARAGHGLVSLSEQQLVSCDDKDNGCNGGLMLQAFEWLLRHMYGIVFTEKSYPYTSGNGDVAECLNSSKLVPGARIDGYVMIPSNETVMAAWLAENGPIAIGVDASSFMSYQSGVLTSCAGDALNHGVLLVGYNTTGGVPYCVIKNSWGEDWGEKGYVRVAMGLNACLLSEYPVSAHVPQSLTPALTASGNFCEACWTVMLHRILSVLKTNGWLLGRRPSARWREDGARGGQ

Plasmodium falciparum [3] = experiment: Antiplasmodial activity against chloroquine-resistant Plasmodium falciparum W2 as LDH activity after 48 hrs; format: functional, organism-based; conditions: W2, 48 h
Summary of the method: (§3)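 Asynchronous P. falciparum cultures (2% hematocrit, 2% parasitemia) were exposed to compound dilutions prepared in DMSO. They were incubated 48 h at 37 °C in a humidified chamber under 90% N2, 5% CO2, 5% O2. Growth was read as parasite lactate dehydrogenase activity using Malstat reagent. Medium-only and erythrocyte-only wells were included, with chloroquine and artemisinin as positive and DMSO as negative controls.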

Plasmodium falciparum [4] = experiment: Antiplasmodial activity against chloroquine-sensitive Plasmodium falciparum D6 after 48 hrs as LDH reporter activity; format: functional, organism-based; conditions: D6, 48 h; summary of the method: as §3
Cysteine protease = biological target: T4, Cysteine protease (Leishmania donovani, UniProt Q95WR6); experiment: as §2
T4 sequence (Q95WR6 whole entry): T3 sequence (whole entry)

Row | Compound | IC50 (Falcipain 2) [µM] | Activity (Vero) | IC50 [1] [µM] | Activity (Leishmania donovani) | Activity [2] | EC50 (Plasmodium falciparum [3]) [µM] | EC50 (Plasmodium falciparum [4]) [µM] | IC50 (Cysteine protease) [µM] | IC50 (Leishmania donovani) [nM]
1 | O=C(Cc1nnc(NC(=O)c2ccccc2)s1)N/N=C\c1ccc(O)c(O)c1 | 31.1 | Non-toxic | > 50 | inactive | inactive | > 59.9 | > 59.9 |  | 
2 | O=C(CSc1ccc2ccccc2n1)N/N=C/c1ccc(O)cc1O | 63.4 | Non-toxic | > 50 | inactive | inactive | 67.3 | 32.5 |  | 
3 | O=C(N/N=C/c1ccc(/C=N/NC(=O)c2ccccc2O)cc1)c1ccccc1O | 2.2 | Non-toxic | 27.8 | inactive | inactive | 34.8 | 31.1 |  | 
4 | O=C(CN1C(=O)/C(=N\NC(=O)c2ccncc2)c2ccccc21)Nc1ccccc1 | 40.9 | Non-toxic | 62.2 | inactive |  | 59.6 | 56.3 | 62.6 | 
5 | O=C(CNC(=O)[C@@H]1COc2ccccc2O1)N/N=C/c1cccs1 | 26.6 | Non-toxic | > 50 | inactive | inactive | 68.9 | 68.9 |  | 
6 | CCCc1cc(O)nc(SCC(=O)Nc2ccccc2)n1 |  |  |  | inactive | inactive | > 78.4 | > 78.4 |  | 
7 | CC(C)CC(=O)N[C@H](C(=O)N[C@H](C(=O)N[C@@H](CC(C)C)[C@@H](O)CC(=O)N[C@@H](C)C(=O)N[C@@H](CC(C)C)[C@@H](O)CC(=O)O)C(C)C)C(C)C [PEPSTATIN] |  |  |  |  |  |  |  | 0.16 | 
8 | O=C(Cn1nnc(-c2ccccc2)n1)N/N=C1\C(=O)Nc2ccccc21 | 27.3 | Non-toxic | > 50 | inactive |  | 43.2 | 68.5 | 130 | 
9 | C/C(=N\NS(=O)(=O)c1ccc(C)cc1)c1c(O)c2ccccc2oc1=O | 3.9 | Non-toxic | 13.9 | inactive | inactive | 63.9 | 63.9 |  | 
10 | CCN(CC)CCCC(C)Nc1ccnc2cc(Cl)ccc12 (stereo not drawn) [CHLOROQUINE] |  |  |  |  |  | 0.28 | 0.009 |  | 
11 | N=C(N)c1ccc(OCCCCCOc2ccc(C(=N)N)cc2)cc1 [PENTAMIDINE] |  |  |  |  |  |  |  |  | 2000
12 | O=C(CSc1nnnn1-c1ccccc1)Nc1ccc(-n2cnnn2)cc1 | 7.5 | Non-toxic | 5.4 | inactive | inactive | 50.1 | 62.7 |  | 
13 | CC(C)C[C@H](NC(=O)[C@H]1O[C@@H]1C(=O)O)C(=O)NCCCCN=C(N)N [E-64] | 0.015 |  | 0.035 |  |  |  |  |  | 
14 | Oc1ccc(/C=N/c2ccc(/N=C/c3ccc(O)cc3O)c(Cl)c2)c(O)c1 | 2.1 | Non-toxic | 7.5 | inactive |  | 20.9 | 12.3 | 65.3 | 
15 | O=C(NCc1ccc(/C=c2/sc3n(c2=O)CCN=3)o1)C(=O)Nc1ccccc1 | 6.2 | Non-toxic | 11.8 | inactive | inactive | > 60 | > 60 |  | 
16 | CCCS(=O)(=O)N1CCN(S(=O)(=O)c2ccc3ccccc3c2)CC1 | 12.4 | Non-toxic | 29.6 | inactive | inactive | > 62.2 | > 62.2 |  | 
17 | CCCc1cc(=O)[nH]c(SCC(=O)Nc2ccccc2)n1 | 59.9 | Non-toxic | > 50 |  |  |  |  |  | 
18 | OC[C@H](O)/C=N/Nc1nc(Nc2ccccc2)nc(N2CCCCC2)n1 | 54.6 | Non-toxic | > 50 |  | inactive | 5.3 | 4.8 |  | 3600
19 | O=C(Nc1cccc(O)c1)c1cccc(S(=O)(=O)Nc2cccc(O)c2)c1 | > 50 | Non-toxic | > 50 |  | inactive | 37.7 | 35.1 |  | 300
20 | Oc1ccc(Nc2nc(-c3cccnc3)cs2)cc1 | 22.5 | Non-toxic | > 50 |  | inactive | 50.1 | 52 |  | 11500
21 | CCOP(=O)(CC(=O)NNC(=O)Nc1cccc2ccccc12)OCC | 53.4 | Non-toxic | > 50 | inactive | inactive | 40.9 | 52.7 |  | 
22 | OC[C@@H](O)/C=N/Nc1nc(Nc2ccccc2)nc(Nc2ccccc2)n1 | > 50 | Non-toxic | > 50 |  | inactive | 3.3 | 2.5 |  | 1900
23 | COC(=O)c1ccccc1NC(=O)COC(=O)CSc1nc(C)cc(C)n1 | 6.2 | Non-toxic | 12 | inactive | inactive | 61.1 | 61.1 |  | 
24 | Cc1cccc(NC(=O)CCC(=O)N/N=C/c2cc(Cl)ccc2O)c1 | 7.5 | Non-toxic | 5.4 | inactive | inactive | 12.1 | 13.5 |  | 
25 | C[C@@H]1[C@H](O)[C@@H](C)/C=C/C=C/C=C/C=C/C=C/C=C/C=C/[C@H](O[C@@H]2O[C@H](C)[C@@H](O)[C@H](N)[C@@H]2O)C[C@@H]2O[C@](O)(C[C@@H](O)C[C@@H](O)[C@H](O)CC[C@@H](O)C[C@@H](O)CC(=O)O[C@H]1C)C[C@H](O)[C@H]2C(=O)O [AMPHOTERICIN B] |  |  |  |  |  |  |  |  | 160
26 | N#CCC(=O)N/N=C\c1ccc(OCC(=O)Nc2ccc(F)cc2)cc1 | 5.7 | Non-toxic | > 50 | inactive | inactive | 67.2 | 59.3 |  | 
27 | Oc1ccc(/C=N/CC/N=C/c2ccc(O)cc2O)c(O)c1 | 20.8 | Non-toxic | > 50 | inactive | inactive | 74.9 | 46.6 |  | 
28 | C[C@@H]1CC[C@H]2[C@@H](C)C(=O)O[C@@H]3O[C@@]4(C)CC[C@@H]1[C@]32OO4 [ARTEMISININ] |  |  |  |  |  | 0.017 | 0.012 |  | 
29 | O=C(N/N=C/c1ccccc1O)c1cccc(C(=O)N/N=C/c2ccccc2O)n1 | 7 | Non-toxic | 10.5 | inactive | inactive | 6.2 | 3.7 |  | 
